Assays:
[1] = test system: LNCaP; experiment: Cytotoxicity against human LnCap cells after 4 days by MTT assay; type: functional, cell-based; conditions: 96 h
How it was run: (§1)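 Cells from ATCC seeded at 2-4×10^4 per well, attached overnight in medium with 10% FBS, 37 °C, 5% CO2. On day 1 medium replaced with medium containing graded compound concentrations. On day 4 MTT added (final 0.5 mg/mL), 4 h further incubation, DMSO solubilization, absorbance at 570 nm. IC50 from four-parameter logistic fit; each value average of four experiments.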

[2] = test system: HCT-116; experiment: Cytotoxicity against human HCT116 cells after 4 days by MTT assay; type: functional, cell-based; conditions: HCT-116, 96 h; how it was run: as §1
[3] = test system: MDA-MB-231; experiment: Cytotoxicity against human MDA-MB-231 cells after 4 days by MTT assay; type: functional, cell-based; conditions: MDA-MB-231, 96 h; how it was run: as §1
[4] = test system: HeLa; experiment: Cytotoxicity against human HeLa cells after 4 days by MTT assay; type: functional, cell-based; conditions: 96 h; how it was run: as §1
[5] = test system: MCF7; experiment: Cytotoxicity against human MCF7 cells after 4 days by MTT assay; type: functional, cell-based; conditions: MCF7, 96 h; how it was run: as §1
[6] = species: Homo sapiens; experiment: Inhibition of human topoisomerase 2-mediated DNA relaxation at 100 uM relative to etoposide
How it was run: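 Relaxation assay: supercoiled pBR322 plasmid DNA (0.3 µg) incubated with 0.2 unit human topoisomerase II and compound (20 and 100 µM), 37 °C, 30 min. Etoposide as positive control. Inhibition ratio calculated from gel band densitometry.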

[7] = test system: Escherichia coli; experiment: Effect on pBR322 DNA cross linking activity after 1 hr
How it was run: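 Linearized pBR322 DNA (0.5 µg) incubated with compound at 0, 10, 50, 100, 200 µM for 1 h at room temperature in 10 mM Tris-HCl pH 7.5. Run on 1.2% alkaline agarose gel (40 mM NaOH, 1 mM EDTA running buffer), neutralized, ethidium bromide stained, UV visualized.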

| inhibition [6] | Activity [7] | Structure (SMILES) | IC50 [1] | IC50 [2] | IC50 [3] | IC50 [4] | IC50 [5] |
| --- | --- | --- | --- | --- | --- | --- | --- |
|  |  | COc1cccc2c1C(=O)c1c(O)c3c(c(O)c1C2=O)C[C@@](O)(C(=O)CO)C[C@@H]3O[C@H]1C[C@H](N)[C@H](O)[C@H](C)O1 [DOXORUBICIN] | 4.6 µM | 7.7 µM | 17.6 µM | 3.3 µM |  |
|  |  | COc1cccc2c(=O)c3c(O)cc(OCC(O)CBr)cc3oc12 (configuration not stated) | > 100 µM | > 100 µM | 99.8 µM | > 100 µM | 97.8 µM |
|  |  | O=c1c2ccccc2oc2cc(OCC3CO3)cc(O)c12 (configuration not stated) | 93.1 µM | 80.8 µM | > 100 µM | 68.7 µM | 68.4 µM |
| 57% |  | O=c1c2ccccc2oc2cc(OCC(O)CBr)cc(O)c12 (configuration not stated) | 64.4 µM | 16.9 µM | 76.3 µM | 98.1 µM | 53.5 µM |
|  |  | COc1cccc2c(=O)c3c(O)cc(OCC4CO4)cc3oc12 (configuration not stated) | > 100 µM | > 100 µM | > 100 µM | > 100 µM | > 100 µM |
| 100% | Dose-dependent effect | O=c1c2ccccc2oc2cc(OCC3CO3)cc(OCC3CO3)c12 (configuration not stated) | 9 µM | 10.2 µM | 12.8 µM | 23.3 µM | 3.2 µM |
|  |  | COc1cccc2c(=O)c3c(O)cc(OCC(O)CCl)cc3oc12 (configuration not stated) | > 100 µM | 31.4 µM | 81.4 µM | 60.3 µM | > 100 µM |
|  |  | O=c1c2ccccc2oc2cc(OCC(O)CCl)cc(O)c12 (configuration not stated) | > 100 µM | > 100 µM | > 100 µM | > 100 µM | > 100 µM |

Source: ChEMBL document CHEMBL1148839, “Synthesis of new xanthone analogues and their biological activity test--cytotoxicity, topoisomerase II inhibition, and DNA cross-linking study” (Bioorg Med Chem Lett, 2007)
